Experimental data from different studies.
Target: BDNF/NT-3 growth factors receptor (NTRK2, Homo sapiens, UniProt Q16620)

| Compound | assay | setting | quantity | result |
| --- | --- | --- | --- | --- |
| COc1cc(Cl)c(C(=O)N[C@@H](CN[C@H]2CC[C@@H](N)CC2)Cc2ccc(C#N)cc2)cc1-c1ccc(CN[C@H](C)c2ccc(C)cc2)o1 | enzyme activity, inhibitor | 1 µM | remaining activity | 64% |
| O=C(Nc1ccccc1)Nc1cccc(C(=O)Nc2ccc3[nH]ncc3c2)c1 | enzyme activity, inhibitor, FRET | 1 µM | inhibition | 12.3% |
| CCN(CC)c1ccc(C2=NNC(=O)CC2C)cc1[N+](=O)[O-] (centres unmarked) | enzyme activity, inhibitor | 10 µM | remaining activity | 87% |
| CS(=O)(=O)NCC[C@H](NC(=O)c1cncc2c1cnn2-c1ccc(F)cc1)c1ccnc(S(C)(=O)=O)c1 | cell-free assay, competition with immobilised ligand | 1 µM | remaining binding | 100% |
| O=C(Nc1ccc(C(F)(F)F)cc1)Nc1cccc(C(=O)Nc2ccc3[nH]nc(-c4ccccc4)c3c2)c1 | enzyme activity, inhibitor, FRET | 1 µM | inhibition | 14.7% |
| Cc1ccc(NC(=O)c2ccc(CN3CCN(C)CC3)cc2)cc1Nc1nc(-c2cccnc2)cs1 | cell-free assay | 0.5 µM | remaining signal | 101% |
| CNC(=O)Nc1ccc2c(c1)[C@@]1(CC2)OC(=O)N(CC(=O)N(Cc2ccc(F)cc2)[C@@H](C)C(F)(F)F)C1=O | cell-free assay, competition with immobilised ligand | 1 µM | remaining binding | 89% |
| O=C(Nc1cccc(F)c1)Nc1cccc(C(=O)Nc2ccc3[nH]ncc3c2)c1 | enzyme activity, inhibitor, FRET | 1 µM | inhibition | 19.3% |
| Cc1c(NC(=O)c2cc(C(N)=O)nc3cc(F)ccc23)c(C(F)(F)F)nn1Cc1ccc(C(C)(C)C)cc1 | cell-free assay, competition with immobilised ligand | 1 µM | remaining binding | 100% |
| O=C(Nc1cccc(C(=O)Nc2ccc3[nH]ncc3c2)c1)Nc1ccccc1Cl | enzyme activity, inhibitor, FRET | 1 µM | inhibition | 20.6% |
| CC1=C(C#N)[C@@H](c2ccc3[nH]nc(C)c3c2)C(C#N)=C(c2ccc(Cl)cc2)N1 | cell-free assay, competition with immobilised ligand | 1 µM | remaining binding | 85.2% |
| CNC(=O)c1cc(Oc2ccc(NC(=O)Nc3ccc(Cl)c(C(F)(F)F)c3)cc2)ccn1 | cell-free assay | 10 µM | inhibition | 99% |
| c1ccc(N2CCN(Cc3nc4ccccc4[nH]3)CC2)nc1 | cell-free assay, competition with immobilised ligand | 1 µM | remaining binding | 100% |
| Cc1cc(NC(=O)c2cccc3cc(-c4cccc5[nH]nc(N)c45)ccc23)ccc1F | enzyme activity, inhibitor | 0.1 µM | activity vs control | 107% |
| Cc1ccc(C(=O)Nc2ccc(CN3CCN(C)CC3)c(C(F)(F)F)c2)cc1C#Cc1cnc2cccnn12 | cell-free assay | 23.5 nM | remaining signal | 2.3% |
| O=C(Nc1cnn(-c2csc(C(=O)NC3COC3)c2)c1)Nc1ccccc1Cl | enzyme activity, inhibitor | 5 µM | remaining activity | 84.2% |
| O=C(Nc1ccc(C(F)(F)F)cc1)Nc1cccc(C(=O)Nc2ccc3[nH]ncc3c2)c1 | enzyme activity, inhibitor, FRET | 1 µM | inhibition | 14% |
| CC(C)(C)c1nc(-c2cccc(NS(=O)(=O)c3c(F)cccc3F)c2F)c(-c2ccnc(N)n2)s1 | enzyme activity, inhibitor, radiometric | 1 µM | remaining activity | 100% |
| COc1cc2c(N3CCN(C(=O)Nc4ccc(OC(C)C)cc4)CC3)ncnc2cc1OCCCN1CCCCC1 | cell-free assay | 0.5 µM | remaining signal | 81.7% |
| CCN(CC)CCNC(=O)c1c(C)[nH]c(/C=C2\C(=O)Nc3ccc(F)cc32)c1C | cell-free assay | 0.3 µM | inhibition | 70% |
| O=C1NC(=O)c2cc(Nc3ccc(F)cc3)c(Nc3ccc(F)cc3)cc21 | cell-free assay | 0.5 µM | remaining signal | 91.9% |
| C[C@H](c1ccc(F)cc1)N(Cc1cccc(C(=O)O)c1)C(=O)c1cnc2ccccc2c1 | cell-free assay, competition with immobilised ligand | 1 µM | remaining binding | 100% |
| O=C(Nc1ccc2[nH]ncc2c1)c1cccc(NC(=O)c2cc(C(F)(F)F)ccc2F)c1 | enzyme activity, inhibitor, FRET | 1 µM | inhibition | 13.5% |
| O=C1Nc2ccc(Cl)cc2C1=Cc1cc(Cl)c(O)c(Cl)c1 | cell-free assay | 0.5 µM | remaining signal | 61.1% |
| Cc1cc(C)c(-n2ccn3nc(-c4cccnc4)cc23)cc1NC(=O)c1cc(C#N)cc(S(F)(F)(F)(F)F)c1 | cell-free assay, competition with immobilised ligand | 0.1 µM | remaining binding | 54.8% |
| O=C(Nc1ccc(Br)cc1)Nc1cccc(C(=O)Nc2ccc3[nH]ncc3c2)c1 | enzyme activity, inhibitor, FRET | 1 µM | inhibition | 15.7% |
| O=C(Nc1cnn(-c2csc(C(=O)NC3COC3)c2)c1)Nc1c(F)cccc1Cl | enzyme activity, inhibitor | 5 µM | remaining activity | 91.5% |
| O=C(Nc1ccc(Oc2ccc(F)cc2)cc1)N1CCc2ncccc2[C@H]1c1ccc(F)cc1 | cell-free assay, competition with immobilised ligand | 1 µM | remaining binding | 84% |
| O=C(Nc1cnn2ccc(N3CCC[C@@H]3c3cc(F)ccc3F)nc12)N1CC[C@H](O)C1 | enzyme activity, inhibitor, FRET | 1 µM | inhibition | 100% |
